From ChEMBL document CHEMBL5120805, “Autoxidation of a C2-Olefinated Dihydroartemisinic Acid Analogue to Form an Aromatic Ring: Application to Serrulatene Biosynthesis” (2022)
In brackets after ≈: the same amount, converted by molar mass.

Assays:
Type in all cases: functional
Staphylococcus aureus = test: Antimicrobial activity against Staphylococcus aureus JE2 ssessed as reduction in bacterial growth and measured for 24 hrs by resazurin dye based broth microdilution method
Procedure, shortened: (§1)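 Overnight cultures diluted to ~1 × 10^5 CFU/mL and exposed to compounds (DMSO stocks at 10 mg/mL) over 0.048–100 μg/mL final. Incubated standing in lysogeny broth at 37 °C for 24 h. Resazurin then added, 1 h further incubation, and MIC read from colour change.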

Pseudomonas aeruginosa = test: Antimicrobial activity against Pseudomonas aeruginosa PA14 assessed as reduction in bacterial growth and measured for 24 hrs by resazurin dye based broth microdilution method; procedure, shortened: as §1
Cryptococcus neoformans = test: Antimicrobial activity against Cryptococcus neoformans H99 assessed as reduction in […] growth and measured for 48 hrs by resazurin dye based broth microdilution method
Procedure, shortened: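 Cells from overnight growth diluted to ~1 × 10^5 CFU/mL in sabouraud dextrose broth. Compounds from 10 mg/mL DMSO stocks tested at 0.048–100 μg/mL. Plates incubated standing at 37 °C for 48 h, then resazurin added for a further 24 h. MIC taken from colour change.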

Row | Molecule | MIC (Staphylococcus aureus) [µg/mL] | MIC (Pseudomonas aeruginosa) [µg/mL] | MIC (Cryptococcus neoformans) [µg/mL]
1 | CC(C)=CC=C[C@H](C)[C@@H]1CC[C@@H](C)c2ccc(C)cc21 | > 100 | > 100 | > 100
2 | CC1=C[C@H]2[C@@H](CC1)[C@H](C)CC[C@H]2[C@@H](C)CCC=O | > 100 | > 100 | > 100
3 | Cc1ccc2c(c1)[C@H]([C@@H](C)CO)CC[C@H]2C | > 100 | > 100 | ≥ 100
4 | O=C(O)c1cn(C2CC2)c2cc(N3CCNCC3)c(F)cc2c1=O [CIPROFLOXACIN] | 12.5 (≈ 37.7 µM) | < 0.04 | –
5 | CC1=C[C@H]2[C@@H](CC1)[C@@H]([C@H](C)C(=O)OCc1cn(CCOCCOCCOCNS(=O)(=O)c3ccc(C4=c5cc6c7c(c5Oc5c4cc4c8c5CCCN8CCC4)CCC[N+]=7CCC6)c(S(=O)(=O)[O-])c3)nn1)CC[C@@H]2C | > 50 | > 50 | > 50
6 | CC1=C[C@H]2[C@@H](C=C1)[C@H](C)CC[C@H]2[C@@H](C)CO | 50 (≈ 227 µM) | > 100 | 25 (≈ 113 µM)
7 | Cc1ccc2c(c1)[C@H]([C@@H](C)C=O)CC[C@H]2C | > 100 | > 100 | 100 (≈ 462 µM)
8 | GENTAMICIN | 6.25 | 0.39 | 6.25
9 | C[C@@H]1CC[C@H]2[C@@H](C)C(=O)O[C@@H]3O[C@@]4(C)CC[C@@H]1[C@]32OO4 [ARTEMISININ] | > 100 | > 100 | 100 (≈ 354 µM)
10 | C#COC(=O)[C@H](C)[C@@H]1CC[C@@H](C)[C@@H]2CCC(C)=C[C@@H]21 | > 100 | > 100 | > 100
11 | COC=C[C@H](C)[C@@H]1CC[C@@H](C)[C@@H]2CCC(C)=C[C@@H]21 (mixture of isomers) | 12.5 | > 100 | 50
12 | CC1=C[C@H]2[C@@H](CC1)[C@H](C)CC[C@H]2[C@@H](C)C=O | > 100 | > 100 | 12.5 (≈ 56.7 µM)
13 | CC(C)=CCC[C@H](C)[C@@H]1CC[C@@H](C)c2ccc(C)cc21 | > 100 | > 100 | > 100
14 | CC(=O)OCCC[C@H](C)[C@@H]1CC[C@@H](C)[C@@H]2C[C@@H](O)C(C)=C[C@@H]21 | > 100 | > 100 | 25 (≈ 81 µM)
15 | Cc1ccc2c(c1)C([C@@H](C)CO)=CC[C@H]2C | 100 (≈ 462 µM) | > 100 | 50 (≈ 231 µM)
16 | Cc1ccc2c(c1)[C@H]([C@@H](C)C(=O)O)CC[C@H]2C | > 100 | > 100 | 100 (≈ 430 µM)
17 | CC1=C[C@H]2[C@@H](CC1)[C@H](C)CC[C@H]2[C@@H](C)CCCO | 12.5 (≈ 49.9 µM) | > 100 | > 100
18 | CC(=O)OCCC[C@H](C)[C@@H]1CC[C@@H](C)[C@@H]2CCC(C)=C[C@@H]21 | > 100 | > 100 | 12.5 (≈ 42.7 µM)
19 | CC1=C[C@H]2[C@@H](CC1)[C@H](C)CC[C@H]2[C@@H](C)C(=O)O | 100 (≈ 423 µM) | > 100 | 25 (≈ 106 µM)
20 | CO[C@@H]1[C@@H](OC(N)=O)[C@@H](O)[C@H](Oc2ccc3c(O)c(NC(=O)c4ccc(O)c(CC=C(C)C)c4)c(=O)oc3c2C)OC1(C)C [NOVOBIOCIN] | < 0.19 | – | –
21 | CC1C[C@@H]2OO[C@H]1[C@@H]1[C@H]([C@@H](C)C(=O)O)CC[C@@H](C)[C@@H]12 (stereo partly specified) | > 100 | > 100 | > 100
22 | C[C@@H]1[C@H](O)[C@@H](C)/C=C/C=C/C=C/C=C/C=C/C=C/C=C/[C@H](O[C@@H]2O[C@H](C)[C@@H](O)[C@H](N)[C@@H]2O)C[C@@H]2O[C@](O)(C[C@@H](O)C[C@@H](O)[C@H](O)CC[C@@H](O)C[C@@H](O)CC(=O)O[C@H]1C)C[C@H](O)[C@H]2C(=O)O [AMPHOTERICIN B] | – | – | < 0.048
23 | CC1=C[C@H]2[C@@H](C=C1)[C@H](C)CC[C@H]2[C@@H](C)CCCO | 50 (≈ 201 µM) | > 100 | > 100
24 | COC=CC[C@H](C)[C@@H]1CC[C@@H](C)[C@@H]2CCC(C)=C[C@@H]21 (mixture of isomers) | > 100 | > 100 | > 100
25 | CC1=C[C@H]2[C@@H](C=C1)[C@H](C)CC[C@H]2[C@@H](C)C=O | > 100 | > 100 | > 100
26 | CC1=CC2=C([C@@H](C)C(=O)O)CC[C@@H](C)[C@@H]2CC1 | > 100 | > 100 | > 100
27 | CC1=C[C@H]2[C@@H](C=C1)[C@H](C)CC[C@H]2[C@@H](C)C(=O)O | > 100 | > 100 | 100 (≈ 427 µM)
